Data as given in ChEMBL document CHEMBL4715736, “Identification of anticancer agents based on the thieno[2,3-b]pyridine and 1H-pyrazole molecular scaffolds” (2016).

What was measured:
Assay type in all cases: functional
Details in all cases: read-out: Activity
UACC-62 = experiment: Growth inhibition of human UACC-62 cells assessed as cell growth at 10 uM incubated for 48 hrs by sulforhodamine B assay relative to control
How it was run: (§1)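 Run by the NCI Developmental Therapeutics Program as part of its 60-line human tumour panel. Each compound tested at a single 10 µM dose. Growth expressed as % relative to untreated control cells (100%).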

NCI-H23 = experiment: Growth inhibition of human NCI-H23 cells assessed as cell growth at 10 uM incubated for 48 hrs by sulforhodamine B assay relative to control
How it was run: (§2)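 Submitted to the NCI Developmental Therapeutics Program for the NCI60 human tumour cell line panel. First screen at a single 10 µM concentration. Read-out is growth relative to untreated control cells set at 100%.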

K562 = experiment: Growth inhibition of human K562 cells assessed as cell growth at 10 uM incubated for 48 hrs by sulforhodamine B assay relative to control; how it was run: as §2
SF-268 = experiment: Growth inhibition of human SF-268 cells assessed as cell growth at 10 uM incubated for 48 hrs by sulforhodamine B assay relative to control; how it was run: as §1
HOP-92 = experiment: Growth inhibition of human HOP-92 cells assessed as cell growth at 10 uM incubated for 48 hrs by sulforhodamine B assay relative to control; how it was run: as §2
HT-29 = experiment: Growth inhibition of human HT-29 cells assessed as cell growth at 10 uM incubated for 48 hrs by sulforhodamine B assay relative to control; how it was run: as §2
A549 = experiment: Growth inhibition of human A549/ATCC cells assessed as cell growth at 10 uM incubated for 48 hrs by sulforhodamine B assay relative to control
How it was run: (§3)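 NCI Developmental Therapeutics Program NCI60 panel. Compounds that were active in the 10 µM one-dose screen went on to dose–response testing. Growth at each concentration is expressed relative to untreated control (100%). GI50 (concentration giving 50% of maximal inhibition of proliferation) and TGI (concentration giving total growth inhibition) were derived from the curves.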

COLO 205 = experiment: Growth inhibition of human COLO 205 cells assessed as cell growth at 10 uM incubated for 48 hrs by sulforhodamine B assay relative to control; how it was run: as §3
HOP-62 = experiment: Growth inhibition of human HOP-62 cells assessed as cell growth at 10 uM incubated for 48 hrs by sulforhodamine B assay relative to control; how it was run: as §2
BT-549 = experiment: Growth inhibition of human BT-549 cells assessed as cell growth at 10 uM incubated for 48 hrs by sulforhodamine B assay relative to control
How it was run: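 NCI Developmental Therapeutics Program NCI60 human tumour cell line panel, one-dose primary screen with every compound at 10 µM. Growth is expressed as % of untreated control cells (100%).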

A498 = experiment: Growth inhibition of human A498 cells assessed as cell growth at 10 uM incubated for 48 hrs by sulforhodamine B assay relative to control; how it was run: as §3
CCRF-CEM = experiment: Growth inhibition of human CCRF-CEM cells assessed as cell growth at 10 uM incubated for 48 hrs by sulforhodamine B assay relative to control; how it was run: as §3
M14 = experiment: Growth inhibition of human M14 cells assessed as cell growth at 10 uM incubated for 48 hrs by sulforhodamine B assay relative to control; how it was run: as §2
UACC-257 = experiment: Growth inhibition of human UACC-257 cells assessed as cell growth at 10 uM incubated for 48 hrs by sulforhodamine B assay relative to control; how it was run: as §1
TK-10 = experiment: Growth inhibition of human TK-10 cells assessed as cell growth at 10 uM incubated for 48 hrs by sulforhodamine B assay relative to control; how it was run: as §1
NCI-H522 = experiment: Growth inhibition of human NCI-H522 cells assessed as cell growth at 10 uM incubated for 48 hrs by sulforhodamine B assay relative to control; how it was run: as §2
SNB-19 = experiment: Growth inhibition of human SNB-19 cells assessed as cell growth at 10 uM incubated for 48 hrs by sulforhodamine B assay relative to control; how it was run: as §1
HCT-15 = experiment: Growth inhibition of human HCT-15 cells assessed as cell growth at 10 uM incubated for 48 hrs by sulforhodamine B assay relative to control; how it was run: as §2
SK-MEL-2 = experiment: Growth inhibition of human SK-MEL-2 cells assessed as cell growth at 10 uM incubated for 48 hrs by sulforhodamine B assay relative to control; how it was run: as §1
OVCAR-8 = experiment: Growth inhibition of human OVCAR-8 cells assessed as cell growth at 10 uM incubated for 48 hrs by sulforhodamine B assay relative to control; how it was run: as §1
IGROV-1 = experiment: Growth inhibition of human IGROV-1 cells assessed as cell growth at 10 uM incubated for 48 hrs by sulforhodamine B assay relative to control; how it was run: as §2
SNB-75 = experiment: Growth inhibition of human SNB-75 cells assessed as cell growth at 10 uM incubated for 48 hrs by sulforhodamine B assay relative to control; how it was run: as §1
MDA-MB-231 = experiment: Growth inhibition of human MDA-MB-231 cells assessed as cell growth at 10 uM incubated for 48 hrs by sulforhodamine B assay relative to control; how it was run: as §2
SK-OV-3 = experiment: Growth inhibition of human SK-OV-3 cells assessed as cell growth at 10 uM incubated for 48 hrs by sulforhodamine B assay relative to control; how it was run: as §1
CAKI-1 = experiment: Growth inhibition of human CAKI-1 cells assessed as cell growth at 10 uM incubated for 48 hrs by sulforhodamine B assay relative to control; how it was run: as §3
U-251 = experiment: Growth inhibition of human U-251 cells assessed as cell growth at 10 uM incubated for 48 hrs by sulforhodamine B assay relative to control; how it was run: as §1

Row | Structure (SMILES) | growth at 10 µM (UACC-62) [%] | growth at 10 µM (NCI-H23) [%] | growth at 10 µM (K562) [%] | growth at 10 µM (SF-268) [%] | growth at 10 µM (HOP-92) [%] | growth at 10 µM (A549) [%] | growth at 10 µM (COLO 205) [%] | growth at 10 µM (HOP-62) [%] | growth at 10 µM (A498) [%] | growth at 10 µM (CCRF-CEM) [%] | growth at 10 µM (M14) [%] | growth at 10 µM (UACC-257) [%] | growth at 10 µM (SNB-19) [%] | growth at 10 µM (HCT-15) [%] | growth at 10 µM (OVCAR-8) [%] | growth at 10 µM (IGROV-1) [%] | growth at 10 µM (SNB-75) [%] | growth at 10 µM (MDA-MB-231) [%] | growth at 10 µM (CAKI-1) [%] | growth at 10 µM (U-251) [%] | also measured
1 | CC(=O)c1ccc2c(N)c(C(=O)Nc3ccccc3)sc2n1 | 115 | 99.2 | 95 | 112 | 74 | 89 | 105 | 102 | 70.3 | 101 | 109 | 102 | 105 | 96.7 | 100 | 113 | 99.5 | 112 |  |  | growth at 10 µM (HT-29): 97.2%; growth at 10 µM (BT-549): 108%; growth at 10 µM (TK-10): 108%; growth at 10 µM (NCI-H522): 103%; growth at 10 µM (SK-MEL-2): 107%; growth at 10 µM (SK-OV-3): 106%
2 | CC(=O)Nc1ccc(S(=O)(=O)n2ccc(-c3ccc4c(c3)CCC(C)(C)O4)n2)cc1 | 62.4 | 56.6 | 36.7 | 77.2 | 69.8 | 57.8 | 88.8 | 94.4 | 21.9 | 55.4 | 64.7 | 46 | 73.3 | 59.3 | 69.4 | 68 | 81.5 | 88.6 | 48.8 | 66 | growth at 10 µM (TK-10): 55.1%; growth at 10 µM (NCI-H522): 54%; growth at 10 µM (SK-MEL-2): 53.5%
3 | CC1(C)CCc2cc(-c3ccn(S(=O)(=O)c4ccc(Cl)cc4Cl)n3)ccc2O1 | 72.6 | 98.1 | 75.7 | 99.5 | 57.1 | 83.7 | 106 | 105 | 68.9 | 62.4 | 85.9 | 97.1 | 87.2 | 91 | 97 | 94.5 | 97.4 | 93.3 | 83.8 | 87.9 | growth at 10 µM (TK-10): 68.7%; growth at 10 µM (NCI-H522): 60.4%; growth at 10 µM (SK-MEL-2): 79.7%
4 | COc1ccc(S(=O)(=O)n2ccc(-c3ccc4c(c3)CCC(C)(C)O4)n2)cc1OC | 63.9 | 56 | 53 | 85.3 | 58.3 | 67.1 | 87.1 | 112 | 52.8 | 82.2 | 81.9 | 57.1 | 87.4 | 71.9 | 74.6 | 84.3 | 84.6 | 82.5 | 58.3 | 79.5 | growth at 10 µM (TK-10): 72.1%; growth at 10 µM (NCI-H522): 65.8%; growth at 10 µM (SK-MEL-2): 56.1%
5 | COc1ccc(-c2ccn(S(=O)(=O)c3ccc(OC)cc3)n2)cc1 | 71.3 | 79.8 | 57 | 95.6 | 38.8 | 88.3 | 118 | 101 | 50.2 | 71.3 | 74 | 86.2 | 96.8 | 83 | 89.2 | 91.6 | 88.9 | 96.2 | 66.2 | 86.6 | 
6 | Cc1cc(C)cc(S(=O)(=O)n2ccc(-c3ccc4c(c3)CCC(C)(C)O4)n2)c1 | 73.9 | 73.6 | 85.8 | 88.3 | 78.1 | 80.8 | 103 | 116 | 63 | 96.3 | 82.7 | 89.6 | 94.6 | 82.3 | 91 | 105 | 87.2 | 93.5 | 72.5 | 85.6 | 
7 | CC1(C)CCc2cc(-c3ccn(S(=O)(=O)c4ccc(C(C)(C)C)cc4)n3)ccc2O1 | 70.4 | 83.8 | 72.2 | 92.1 | 73.2 | 74.6 | 118 | 120 | 68.4 | 74.4 | 91.3 | 63 | 88.2 | 87 | 84.5 | 93.3 | 100 | 78.4 | 68.9 | 80.8 | growth at 10 µM (TK-10): 84.3%; growth at 10 µM (NCI-H522): 66.5%; growth at 10 µM (SK-MEL-2): 58.2%
